# Test results: article PMC3616288 (The EMBO Journal, 2013)
# T1: β′‐COP (Saccharomyces cerevisiae, UniProt P41811)
# T1 sequence (P41811 1-814): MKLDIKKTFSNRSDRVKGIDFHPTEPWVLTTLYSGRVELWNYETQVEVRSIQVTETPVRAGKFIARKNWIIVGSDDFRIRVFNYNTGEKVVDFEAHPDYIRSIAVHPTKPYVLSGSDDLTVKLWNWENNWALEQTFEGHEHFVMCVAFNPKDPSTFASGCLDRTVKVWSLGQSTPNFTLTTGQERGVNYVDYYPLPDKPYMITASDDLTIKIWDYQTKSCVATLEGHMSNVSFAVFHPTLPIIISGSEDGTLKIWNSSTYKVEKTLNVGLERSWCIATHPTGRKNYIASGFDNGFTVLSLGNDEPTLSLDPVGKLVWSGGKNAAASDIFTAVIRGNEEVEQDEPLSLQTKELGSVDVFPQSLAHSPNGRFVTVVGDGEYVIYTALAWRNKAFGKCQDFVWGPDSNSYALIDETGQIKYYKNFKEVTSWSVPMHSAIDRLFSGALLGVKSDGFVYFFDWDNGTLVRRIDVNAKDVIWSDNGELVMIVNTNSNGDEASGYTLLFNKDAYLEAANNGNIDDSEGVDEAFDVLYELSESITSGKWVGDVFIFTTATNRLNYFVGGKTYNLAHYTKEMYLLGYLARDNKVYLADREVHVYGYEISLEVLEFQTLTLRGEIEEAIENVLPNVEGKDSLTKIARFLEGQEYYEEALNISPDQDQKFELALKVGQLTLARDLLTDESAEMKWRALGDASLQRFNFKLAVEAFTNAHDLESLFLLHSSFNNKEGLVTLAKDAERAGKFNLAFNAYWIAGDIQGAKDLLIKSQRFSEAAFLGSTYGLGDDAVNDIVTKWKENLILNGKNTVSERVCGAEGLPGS
# T1 sequence (P53622 642-818 partner limits assumed): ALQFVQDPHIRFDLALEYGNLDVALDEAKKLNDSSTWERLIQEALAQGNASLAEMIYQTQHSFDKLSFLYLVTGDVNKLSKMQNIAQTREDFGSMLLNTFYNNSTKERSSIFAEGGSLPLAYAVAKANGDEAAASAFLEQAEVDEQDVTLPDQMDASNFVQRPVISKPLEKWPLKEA
# T2: α‐COP (Schizosaccharomyces pombe, UniProt Q96WV5, F197K/I192K/L181K/L185K/L196K)
# T2 sequence (Q96WV5 1-327 L181K/L185K/I192K/L196K/F197K): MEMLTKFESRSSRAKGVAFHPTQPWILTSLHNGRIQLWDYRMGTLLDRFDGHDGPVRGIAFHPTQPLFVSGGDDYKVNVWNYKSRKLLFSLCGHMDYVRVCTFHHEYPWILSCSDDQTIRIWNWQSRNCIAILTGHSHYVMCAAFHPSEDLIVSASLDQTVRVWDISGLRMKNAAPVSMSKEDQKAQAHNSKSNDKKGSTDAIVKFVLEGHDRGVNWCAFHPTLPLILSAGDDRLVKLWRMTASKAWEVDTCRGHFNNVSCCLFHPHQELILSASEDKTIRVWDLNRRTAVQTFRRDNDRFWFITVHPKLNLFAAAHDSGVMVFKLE
# T3: S. cerevisiae β′-COP(1–814)/α-COP(642–818) dimer (S. cerevisiae, UniProt P41811 1-814; P53622 642-818)
# T3 sequence (looked up) 1: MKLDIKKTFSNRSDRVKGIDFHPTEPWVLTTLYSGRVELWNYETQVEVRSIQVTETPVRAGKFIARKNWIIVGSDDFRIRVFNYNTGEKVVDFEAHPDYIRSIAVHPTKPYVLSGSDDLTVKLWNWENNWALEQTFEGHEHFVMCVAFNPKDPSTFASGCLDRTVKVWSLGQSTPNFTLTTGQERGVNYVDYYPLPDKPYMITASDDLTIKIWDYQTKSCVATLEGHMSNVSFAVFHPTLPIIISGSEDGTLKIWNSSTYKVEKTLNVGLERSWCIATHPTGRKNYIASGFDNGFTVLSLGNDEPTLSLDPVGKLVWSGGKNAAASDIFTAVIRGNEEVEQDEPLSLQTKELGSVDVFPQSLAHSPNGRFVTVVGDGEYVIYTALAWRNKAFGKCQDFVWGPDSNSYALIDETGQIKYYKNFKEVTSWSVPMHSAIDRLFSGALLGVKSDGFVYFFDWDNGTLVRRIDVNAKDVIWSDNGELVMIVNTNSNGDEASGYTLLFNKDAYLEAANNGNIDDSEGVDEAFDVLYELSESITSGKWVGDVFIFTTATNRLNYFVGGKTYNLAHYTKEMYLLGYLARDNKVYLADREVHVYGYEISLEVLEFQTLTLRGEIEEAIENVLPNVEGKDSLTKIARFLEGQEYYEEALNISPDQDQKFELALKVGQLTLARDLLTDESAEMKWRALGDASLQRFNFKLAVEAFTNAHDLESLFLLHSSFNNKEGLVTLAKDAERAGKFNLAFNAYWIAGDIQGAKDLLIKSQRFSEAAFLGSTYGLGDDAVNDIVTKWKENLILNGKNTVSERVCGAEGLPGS
# T3 sequence (looked up) 2: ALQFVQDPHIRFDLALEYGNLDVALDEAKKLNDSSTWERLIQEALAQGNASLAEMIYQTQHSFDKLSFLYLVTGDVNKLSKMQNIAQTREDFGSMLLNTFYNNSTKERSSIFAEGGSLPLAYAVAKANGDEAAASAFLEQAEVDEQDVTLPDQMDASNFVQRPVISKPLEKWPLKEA
# T4: S. cerevisiae β′-COP N-terminal β-propeller domain (residues 1–301) (S. cerevisiae, UniProt P41811 1-301)
# T4 sequence (looked up): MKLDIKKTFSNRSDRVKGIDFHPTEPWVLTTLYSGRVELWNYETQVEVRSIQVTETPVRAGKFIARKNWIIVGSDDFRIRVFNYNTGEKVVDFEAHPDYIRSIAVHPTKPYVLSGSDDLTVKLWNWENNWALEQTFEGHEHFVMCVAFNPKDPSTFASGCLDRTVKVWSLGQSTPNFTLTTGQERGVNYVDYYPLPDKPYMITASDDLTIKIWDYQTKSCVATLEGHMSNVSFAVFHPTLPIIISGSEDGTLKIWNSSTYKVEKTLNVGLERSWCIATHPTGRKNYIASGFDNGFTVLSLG
# T5: S. cerevisiae α-COP(1–818)/β′-COP(651–814) dimer (S. cerevisiae, UniProt P53622 1-818; P41811 651-814)
# T5 sequence (looked up) 1: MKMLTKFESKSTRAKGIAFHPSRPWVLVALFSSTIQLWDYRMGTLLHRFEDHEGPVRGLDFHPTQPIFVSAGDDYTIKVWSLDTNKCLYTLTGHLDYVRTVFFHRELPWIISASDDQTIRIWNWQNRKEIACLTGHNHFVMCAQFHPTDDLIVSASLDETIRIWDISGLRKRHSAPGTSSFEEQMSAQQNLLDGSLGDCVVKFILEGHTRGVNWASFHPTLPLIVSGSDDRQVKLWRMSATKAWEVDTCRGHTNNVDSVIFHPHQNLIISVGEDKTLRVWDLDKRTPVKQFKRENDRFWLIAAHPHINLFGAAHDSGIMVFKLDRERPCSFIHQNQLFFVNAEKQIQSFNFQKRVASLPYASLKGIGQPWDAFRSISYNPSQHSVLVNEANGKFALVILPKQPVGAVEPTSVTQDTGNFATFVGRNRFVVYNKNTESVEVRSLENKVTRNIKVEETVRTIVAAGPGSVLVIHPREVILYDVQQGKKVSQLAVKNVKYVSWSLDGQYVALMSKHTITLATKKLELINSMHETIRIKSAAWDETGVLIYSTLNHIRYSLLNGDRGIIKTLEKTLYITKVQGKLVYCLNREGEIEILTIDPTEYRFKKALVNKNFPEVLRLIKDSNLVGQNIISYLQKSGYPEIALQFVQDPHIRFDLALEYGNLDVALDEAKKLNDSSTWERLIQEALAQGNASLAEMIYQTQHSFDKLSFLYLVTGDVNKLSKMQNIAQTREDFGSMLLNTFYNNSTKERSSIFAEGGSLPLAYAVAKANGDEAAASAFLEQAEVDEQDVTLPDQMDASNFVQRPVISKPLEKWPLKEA
# T5 sequence (looked up) 2: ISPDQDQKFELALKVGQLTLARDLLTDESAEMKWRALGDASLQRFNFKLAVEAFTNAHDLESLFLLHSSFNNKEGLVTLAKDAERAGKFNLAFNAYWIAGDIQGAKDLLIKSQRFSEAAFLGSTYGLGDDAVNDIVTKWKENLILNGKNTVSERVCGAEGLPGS
# Legend:
# β′‐COP = biological target: T1, β′‐COP; assay: Isothermal calorimetry; type: binding, S. cerevisiae; conditions: ITC; relative to TFKKTN (yWbp1) peptide
# Outline: (§1)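 Synthetic peptides and protein were dialysed overnight into the same 20 mM Tris–HCl pH 7.5, 150 mM NaCl. α-COP target: quintuple-mutant S. pombe α-COP(1–327), His-Smt3-tagged, E. coli-expressed, tag cleaved. β′-COP target: S. cerevisiae β′-COP(1–814)/α-COP C-terminal fragment dimer from Hi-5 insect cells. Ratios are taken from the Kd values.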
# α‐COP = biological target: T2, α‐COP; assay: Isothermal calorimetry; type: binding, S. pombe; conditions: from ITC Kd values for α‐COP and β′‐COP
# Outline: as §1
# [1] = biological target: S. cerevisiae β′-COP(1–814)/α-COP(642–818) dimer (S. cerevisiae) (UniProt P41811); assay: ITC
# [2] = biological target: T3, S. cerevisiae …; assay: ITC
# [3] = biological target: T4, S. cerevisiae β′-COP N-terminal …; assay: crystal structure
# [4] = biological target: T3, S. cerevisiae …; assay: pull-down
# [5] = biological target: T5, S. cerevisiae …; assay: pull-down
molecule,measurement,setting,value
TFKKSN,binds more tightly than KKTN to β′‐COP by a factor,β′‐COP,1.8 fold
same,ratio of affinities of α‐COP and β′‐COP: factor by which the motif favours α‐COP,α‐COP,2.2
yeast Wbp1 variant peptide TFKKSN,fold tighter binding than KKTN,[1],1.8 fold
FEAKKLV [p25 peptide FEAKKLV],Kd,[2],27.7 µM
FEKVHVQ [porcine epidemic diarrhoea virus spike protein peptide FEKVHVQ],binding result,[3],binds
"KYKSRRSFIDEKKMP (domain or fragment, adenovirus, UniProt P68978 145-159, looked up) [GST fused to the cytoplasmic region of adenoviral E19 protein (KKxx motif)]",binding result,[4],binds
same,binding result,[5],binds
"RIRQEIIKTKLL (domain or fragment, yeast, UniProt P43555 434-445, looked up) [GST fused to the cytoplasmic region of Emp47p (KxKxx motif)]",binding result,[4],binds
same,binding result,[5],binds
PEKPHSD [Insig-1 peptide PEKPHSD],binding result,[2],binds
same,binding result,[3],binds
"RHLKSFFEAKKLV (domain or fragment, UniProt Q9BVK6 223-235, looked up) [GST fused to the cytoplasmic region of p25 (KKxx motif)]",binding result,[4],binds
same,binding result,[5],binds
AEKSHQE [Insig-2 peptide AEKSHQE],binding result,[2],binds
same,binding result,[3],binds
IKTKLL [Emp47p peptide IKTKLL],Kd,[2],22.5 µM
GARKLD [Scyl1 peptide GARKLD],Kd,[2],20.4 µM
RRSFIDEKKMP [adenoviral E19 protein peptide RRSFIDEKKMP],Kd,[2],49 µM
EKEKSD [human Wbp1 (OST48) peptide EKEKSD],Kd,[2],3.4 µM
TFKKTN [yeast Wbp1 peptide TFKKTN],Kd,[2],171 µM
